What all share (assay type): cell-based
For assay [1], the target named is T1, GABA-A receptor; alpha-2/beta-3/gamma-2 (Homo sapiens, UniProt P18507+P28472+P47869).
T1 sequence (P18507 whole entry): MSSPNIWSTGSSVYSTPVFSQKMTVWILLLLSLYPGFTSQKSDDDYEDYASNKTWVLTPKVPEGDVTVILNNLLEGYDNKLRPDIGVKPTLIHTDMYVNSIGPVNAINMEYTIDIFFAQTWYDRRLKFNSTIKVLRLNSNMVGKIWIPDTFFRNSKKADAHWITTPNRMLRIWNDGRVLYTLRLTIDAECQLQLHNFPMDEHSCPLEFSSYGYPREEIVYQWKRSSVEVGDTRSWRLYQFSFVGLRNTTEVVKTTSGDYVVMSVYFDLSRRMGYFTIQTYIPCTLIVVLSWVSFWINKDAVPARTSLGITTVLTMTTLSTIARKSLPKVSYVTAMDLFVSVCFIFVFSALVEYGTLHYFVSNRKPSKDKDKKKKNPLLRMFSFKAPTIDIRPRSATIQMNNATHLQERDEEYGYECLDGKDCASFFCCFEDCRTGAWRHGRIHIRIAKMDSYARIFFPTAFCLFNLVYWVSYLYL
T1 sequence (P28472 whole entry): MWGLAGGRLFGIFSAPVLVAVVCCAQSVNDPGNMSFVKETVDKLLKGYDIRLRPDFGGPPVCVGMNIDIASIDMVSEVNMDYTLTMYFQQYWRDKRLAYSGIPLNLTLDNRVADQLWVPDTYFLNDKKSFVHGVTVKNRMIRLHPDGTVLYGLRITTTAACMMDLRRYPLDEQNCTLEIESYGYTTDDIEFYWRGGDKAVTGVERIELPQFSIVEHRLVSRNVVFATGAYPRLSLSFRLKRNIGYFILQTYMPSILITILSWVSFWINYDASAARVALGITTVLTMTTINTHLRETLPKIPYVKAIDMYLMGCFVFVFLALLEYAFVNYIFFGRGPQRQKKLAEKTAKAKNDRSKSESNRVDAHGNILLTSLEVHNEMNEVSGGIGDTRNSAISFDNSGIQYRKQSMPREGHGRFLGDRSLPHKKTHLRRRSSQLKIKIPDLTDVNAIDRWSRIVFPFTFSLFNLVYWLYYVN
T1 sequence (P47869 whole entry): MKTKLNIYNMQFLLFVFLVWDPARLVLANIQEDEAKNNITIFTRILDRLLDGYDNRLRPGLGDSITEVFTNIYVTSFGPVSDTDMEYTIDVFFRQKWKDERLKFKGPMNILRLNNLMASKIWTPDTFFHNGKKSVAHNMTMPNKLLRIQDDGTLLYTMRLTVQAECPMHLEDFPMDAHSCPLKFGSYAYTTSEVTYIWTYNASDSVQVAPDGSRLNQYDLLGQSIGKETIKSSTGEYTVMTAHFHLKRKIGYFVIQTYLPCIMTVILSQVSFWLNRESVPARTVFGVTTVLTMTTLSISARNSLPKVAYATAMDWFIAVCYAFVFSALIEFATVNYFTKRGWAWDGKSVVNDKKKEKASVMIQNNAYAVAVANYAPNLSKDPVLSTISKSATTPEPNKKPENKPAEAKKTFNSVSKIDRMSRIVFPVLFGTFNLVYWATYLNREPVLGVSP
The assay can be described thus: Inhibition of [3H]Ro-151788 binding to recombinant human gamma-aminobutyric acid A receptor alpha-2-beta-3-gamma-2 subtype expressed in L (tk-) cells.

The target of assay [2] is T2, GABA-A receptor; alpha-5/beta-3/gamma-2 (Homo sapiens, UniProt P18507+P28472+P31644).
T2 sequence (P18507 whole entry): T1 sequence (P18507 whole entry)
T2 sequence (P28472 whole entry): T1 sequence (P28472 whole entry)
T2 sequence (P31644 whole entry): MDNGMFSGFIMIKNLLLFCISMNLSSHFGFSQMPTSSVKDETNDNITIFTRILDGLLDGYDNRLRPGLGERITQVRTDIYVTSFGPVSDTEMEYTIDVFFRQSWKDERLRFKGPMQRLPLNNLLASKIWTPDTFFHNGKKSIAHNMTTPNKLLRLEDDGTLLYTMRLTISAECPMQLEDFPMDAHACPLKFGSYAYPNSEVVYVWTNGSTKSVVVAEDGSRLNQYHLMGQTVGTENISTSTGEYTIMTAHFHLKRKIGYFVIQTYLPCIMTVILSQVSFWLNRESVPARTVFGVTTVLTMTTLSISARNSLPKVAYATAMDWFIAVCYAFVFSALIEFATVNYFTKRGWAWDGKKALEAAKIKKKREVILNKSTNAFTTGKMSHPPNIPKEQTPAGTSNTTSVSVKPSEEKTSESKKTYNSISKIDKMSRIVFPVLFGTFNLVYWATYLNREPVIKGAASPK
Briefly: Inhibition of [3H]Ro-151788 binding to recombinant human gamma-aminobutyric-acid A receptor alpha-5-beta-3-gamma-2 subtype expressed in L (tk-) cells.

Assay [3] addresses T3, GABA-A receptor; alpha-1/beta-3/gamma-2 (Homo sapiens, UniProt P14867+P18507+P28472).
T3 sequence (P14867 whole entry): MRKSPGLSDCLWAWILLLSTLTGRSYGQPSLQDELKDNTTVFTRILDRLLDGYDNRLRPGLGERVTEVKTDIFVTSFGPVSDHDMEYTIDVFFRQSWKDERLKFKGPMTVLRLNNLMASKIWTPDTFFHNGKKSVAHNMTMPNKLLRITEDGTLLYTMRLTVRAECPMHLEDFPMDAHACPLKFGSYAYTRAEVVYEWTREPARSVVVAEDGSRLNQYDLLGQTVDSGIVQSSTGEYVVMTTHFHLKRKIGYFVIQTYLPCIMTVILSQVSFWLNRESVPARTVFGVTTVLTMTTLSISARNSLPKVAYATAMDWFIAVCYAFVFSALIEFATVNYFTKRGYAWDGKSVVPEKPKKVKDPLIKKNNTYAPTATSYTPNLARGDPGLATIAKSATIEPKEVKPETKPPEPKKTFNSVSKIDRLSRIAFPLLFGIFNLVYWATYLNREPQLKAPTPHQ
T3 sequence (P18507 whole entry): T1 sequence (P18507 whole entry)
T3 sequence (P28472 whole entry): T1 sequence (P28472 whole entry)
Briefly: Inhibition of [3H]Ro-151788 binding to recombinant human gamma-aminobutyric-acid A receptor alpha-1-beta-3-gamma-2 subtype expressed in L (tk-) cells.

Assay [4] addresses GABA-A receptor; alpha-3/beta-3/gamma-2 (Homo sapiens) (UniProt P18507+P28472+P34903). The assay can be described thus: Efficacy was measured as modulation of the current in response to GABA at hGABA alpha-3-beta-3-gamma-2 receptor expressed in Xenopus oocytes. The settings on record: Oocyte. The gist of the method: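 Two-electrode voltage clamp on Xenopus oocytes expressing each receptor combination. […] Value is percent increase or decrease of the EC20 GABA current.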

In assay [5] the target is T4, GABA-A receptor; alpha-3/beta-3/gamma-2 (Homo sapiens, UniProt P18507+P28472+P34903).
T4 sequence (P18507 whole entry): T1 sequence (P18507 whole entry)
T4 sequence (P28472 whole entry): T1 sequence (P28472 whole entry)
T4 sequence (P34903 whole entry): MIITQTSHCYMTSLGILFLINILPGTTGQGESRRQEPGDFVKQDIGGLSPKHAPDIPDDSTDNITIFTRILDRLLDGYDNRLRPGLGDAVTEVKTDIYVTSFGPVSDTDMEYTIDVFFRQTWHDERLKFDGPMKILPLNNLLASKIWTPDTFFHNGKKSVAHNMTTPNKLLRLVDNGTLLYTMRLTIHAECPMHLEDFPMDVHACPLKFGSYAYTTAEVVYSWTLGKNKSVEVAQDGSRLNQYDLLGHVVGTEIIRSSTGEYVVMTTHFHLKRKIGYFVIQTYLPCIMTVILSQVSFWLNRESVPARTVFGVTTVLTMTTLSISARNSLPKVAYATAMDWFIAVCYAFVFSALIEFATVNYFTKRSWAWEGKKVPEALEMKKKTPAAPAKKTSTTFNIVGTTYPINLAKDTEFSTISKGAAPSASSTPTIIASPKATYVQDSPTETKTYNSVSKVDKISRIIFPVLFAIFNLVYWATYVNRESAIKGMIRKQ
Briefly: Inhibition of [3H]Ro-151788 binding to recombinant human gamma-aminobutyric-acid A receptor alpha-3-beta-3-gamma-2 subtype expressed in L (tk-) cells.

Broadly, the Ki is a measure of affinity in units of concentration, obtained from inhibition or displacement. For `c1ccc(-c2nnc3c4c(c(OCc5ccncn5)nn23)C2CCC4CC2)cc1`, the Ki in assay [1] came out at 8.1 nM; in assay [2], 0.555 nM; in assay [3], 22 nM; in assay [5], 3.1 nM. The compound also showed an Efficacy in assay [4] of 14%.

In the case of `Cc1ccc(COc2nn3c(-c4ccccc4)nnc3c3c2C2CCC3CC2)nn1`, the Ki amounted to 22 nM in assay [1], 2.1 nM in assay [2], 50 nM in assay [3] and 10 nM in assay [5]. For the same compound, the Efficacy in assay [4] was determined as 31%.

For the compound `Cc1ccc(C)c(COc2nn3c(-c4ccccc4)nnc3c3c2C2CCC3CC2)n1`, the Ki in assay [1] turned out to be 8.7 nM; in assay [2], 0.84 nM; in assay [3] it was 27 nM; in assay [5], 3.6 nM. Further, the Efficacy in assay [4] is 12%.

In the case of `c1ccc(-c2nnc3c4c(c(OCc5cnccn5)nn23)C2CCC4CC2)cc1`, the Ki in assay [1] was determined as 6.5 nM; in assay [2], 0.77 nM; in assay [3], 16 nM; in assay [5], 3 nM. The same compound returned an Efficacy in assay [4] of 27%.

Consider `N#Cc1cccnc1COc1nn2c(-c3ccccc3)nnc2c2c1C1CCC2CC1`, for which the Ki in assay [1] worked out at 5.9 nM; in assay [2], 0.54 nM; in assay [3], 13 nM; in assay [5], 1.7 nM. The compound also registered an Efficacy in assay [4] of 17%.

As for `Cc1c[nH]c(COc2nn3c(-c4ccccc4)nnc3c3c2C2CCC3CC2)n1`, the Ki was 15 nM in assay [1], 0.9 nM in assay [2], 85 nM in assay [3] and 7.8 nM in assay [5]. In assay [4], the Efficacy came out at 28%.

In the case of `FC(F)(F)Oc1ccc(COc2nn3c(-c4ccccc4)nnc3c3c2C2CCC3CC2)cc1`, the inhibitory constant (Ki) in assay [1], in assay [2], in assay [3] and in assay [5] was more than 500 nM throughout.

For the compound `c1ccc(-c2nnc3c4c(c(CNc5ccccn5)nn23)C2CCC4CC2)cc1`, the Ki in assay [1], in assay [2], in assay [3] and in assay [5] was more than 1000 nM each time.

In turn, `c1ccc(-c2nnc3c4c(c(OCc5nc[nH]n5)nn23)C2CCC4CC2)cc1` displayed an Efficacy in assay [4] of 49%.

Turning to `c1ccc(COc2nn3c(-c4ccco4)nnc3c3c2C2CCC3CC2)nc1`, the Ki in assay [1] amounted to 110 nM; in assay [2], 5.3 nM; in assay [3] it was 270 nM; in assay [5], 53 nM.

As to `c1ccc(-c2nnc3c4c(c(OCc5cccs5)nn23)C2CCC4CC2)cc1`, the inhibition constant Ki in assay [1], in assay [2], in assay [3] and in assay [5] was more than 500 nM each time.

On to `OCc1cccc(COc2nn3c(-c4ccccc4)nnc3c3c2C2CCC3CC2)c1`, for which the Ki in assay [1] amounted to 110 nM; in assay [2], 11 nM; in assay [3], 490 nM; in assay [5], 43 nM.

`COC(=O)c1cccnc1COc1nn2c(-c3ccccc3)nnc2c2c1C1CCC2CC1`: the Ki amounted to 30 nM in assay [1], 2.5 nM in assay [2] and 7.1 nM in assay [5]. In addition, the Efficacy in assay [4] was determined as 29%.

For `COc1ccccc1-c1nnc2c3c(c(OCc4ccccn4)nn12)C1CCC3CC1`, the inhibition constant Ki was more than 1000 nM in assay [1], 170 nM in assay [2], more than 1000 nM in assay [3] and more than 1000 nM in assay [5].

For the compound `CN1CCCCC1COc1nn2c(-c3ccccc3)nnc2c2c1C1CCC2CC1` (stereo not given), the Ki in assay [1], in assay [2], in assay [3] and in assay [5] was more than 1000 nM throughout.

As for `Oc1cccnc1COc1nn2c(-c3ccccc3)nnc2c2c1C1CCC2CC1`, the Ki in assay [1] came out at 470 nM; in assay [2], 34 nM; in assay [3], 270 nM; in assay [5] it was 180 nM.

As for `CN(C(=O)COc1nn2c(-c3ccccc3)nnc2c2c1C1CCC2CC1)c1ccccc1`, the Ki is 72 nM in assay [1], 7.4 nM in assay [2], 21 nM in assay [3] and 41 nM in assay [5].

Turning to `Clc1ccc(COc2nn3c(-c4ccccc4)nnc3c3c2C2CCC3CC2)nn1`, the Ki was found to be 42 nM in assay [1], 1.3 nM in assay [2], 73 nM in assay [3] and 23 nM in assay [5].

These data come from ChEMBL document CHEMBL1142695, “Discovery of functionally selective 7,8,9,10-tetrahydro-7,10-ethano-1,2,4-triazolo[3,4-a]phthalazines as GABA A receptor agonists at the alpha3 subunit” (J Med Chem, 2005).
